Hits are enriched below; roughly 1.4% of the tested compounds scored in any of these assays.
FXIa inh 1536: human FXIa protease inhibitors, primary screen, biochemical, 1536-well; Coagulation factor XI (Homo sapiens), P03951; purified FXIa, Boc-Glu-Ala-Arg-AMC fluorogenic substrate; inhibition, % at 5 µM; 0.14% of 220,000 active; AID 798, 2007;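 active = inhibition of at least 40%; inactive = inhibition below 40%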;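 also: fluorescence of freed AMC excited at 355 nm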
FXIIa inh: human FXIIa protease inhibitors, primary screen, biochemical, 1536-well; inhibition, % at 5 µM; purified FXIIa, Boc-QGR-AMC fluorogenic substrate, 2 h; Coagulation factor XII (Homo sapiens), P00748; 0.3% of 220,000 active; AID 800, 2007; in the data active = inhibition above about 40%
Rce1 inhib: yeast Rce1p protease inhibitors, primary screen, biochemical, fluorescence, cell-free homogeneous. CAAX prenyl protease 2 (Saccharomyces cerevisiae (strain ATCC 204508 / S288c)), Q03530. AID 2563, 2010. yeast membranes, quenched prenylated peptide cleavage fluorescence. calls only. 0.27% of 290,000 active;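 active = fall in fluorescence gain of 50% or more versus controls, with final raw signal at or below 3038400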
Target sequence (Q03530 whole entry, looked up): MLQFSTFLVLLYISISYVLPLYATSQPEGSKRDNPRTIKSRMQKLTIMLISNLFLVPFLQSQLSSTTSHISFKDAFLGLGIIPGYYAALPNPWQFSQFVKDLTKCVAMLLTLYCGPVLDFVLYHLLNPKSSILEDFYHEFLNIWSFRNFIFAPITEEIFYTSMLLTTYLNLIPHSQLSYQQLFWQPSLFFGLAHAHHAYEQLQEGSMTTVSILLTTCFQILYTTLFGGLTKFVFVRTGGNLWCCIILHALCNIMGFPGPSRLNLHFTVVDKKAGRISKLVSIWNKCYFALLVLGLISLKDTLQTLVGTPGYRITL
Fh CTSL1 inh: Fasciola hepatica cathepsin L1 inhibitors, primary screen, counter-screen for PFM18AAP inhibitor project, biochemical, QFRET, fluorogenic peptide substrate; recombinant F. hepatica cathepsin L1, Z-Leu-Arg-MCA fluorescence; AID 1906, 2009; inhibition, % at 5.96 µM; 0.49% of 300,000 active;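 active = inhibition above the mean of all tested compounds plus 3 SD, set per screening campaign, cut at about 17% in these data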
hK5 inh: human KLK5 protease inhibitors, primary screen, biochemical, 1536-well; inhibition, % at 5 µM; 0.59% of 210,000 active; recombinant hK5, fluorogenic AMC substrate cleavage; Kallikrein-5 (Homo sapiens), Q9Y337; AID 873, 2007;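 active = inhibition of 40% or more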
Target sequence (Q9Y337 67-293 limits assumed): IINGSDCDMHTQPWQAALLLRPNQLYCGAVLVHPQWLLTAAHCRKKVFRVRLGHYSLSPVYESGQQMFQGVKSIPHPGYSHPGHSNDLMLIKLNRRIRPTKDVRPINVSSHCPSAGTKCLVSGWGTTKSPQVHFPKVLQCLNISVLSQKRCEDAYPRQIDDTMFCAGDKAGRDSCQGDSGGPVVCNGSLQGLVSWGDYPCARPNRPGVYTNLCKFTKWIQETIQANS
Thrombin inh: human alpha-thrombin inhibitors, primary screen, counter-screen for coagulation protease inhibitor project, biochemical, 1536-well, fluorogenic AMC substrate | Prothrombin (Homo sapiens), P00734 | Boc-VPR-AMC fluorogenic substrate cleavage | inhibition, % at 5 µM | 0.26% of 220,000 active | AID 1046, 2008;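 active = inhibition at or above 40%; inactive = inhibition below 40%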
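Test system: human alpha-thrombin protein / Dosing: one concentration per compound, 5 µM, with 0.2% DMSO / Medium: pH 7.5 Tris-saline with Tween 20 / Benchmarks: no-compound enzyme wells and no-enzyme blanks / Read-out basis: percent inhibition of thrombin substrate cleavage / Timing: reaction at room temperature / Measured by: fluorescence, ex 355 nm, em 460 nm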
A number is an active result; - = inactive; . = no result given; + = active, no number.

SMILES	FXIa inh 1536	FXIIa inh	Rce1 inhib	Fh CTSL1 inh	hK5 inh	Thrombin inh
CCn1c(NC)cc(=O)n(C)c1=O	-	-	-	-	-	-
O=Cc1ccc(OCC(=O)Nc2ccccc2C(F)(F)F)cc1	-	63.8	-	-	-	-
O=C(COC(=O)c1ccc([N+](=O)[O-])s1)Nc1ccc(Cl)cn1	-	-	.	44	-	-
O=c1[nH]cn[nH]1	-	-	-	19	-	-
CSc1nnc(-c2sccc2OCc2ccc(C)cc2)n1C	-	-	-	-	-	-
Cc1ccc(-c2cc(-c3ccccc3)c(C#N)c(Br)n2)cc1	-	-	+	-	-	-
COc1cc(C(=O)ON=C2C3CC4CC(C3)CC2C4)cc(OC)c1OC	.	.	-	36	.	.
O=C(Nc1cccc(Cl)c1)ON=C1c2ccccc2-c2ccccc21	-	-	-	-	-	-
CCOC(=O)N1CCN(C(=O)c2cnn3c(C)c(Cc4ccc(C)cc4)c(C)nc23)CC1	-	-	-	-	63	-
CC(C)c1c(C(=O)N/N=C/c2ccsc2)nnn1-c1nonc1N	.	.	+	-	.	.
COCCNC(=O)c1cc(-c2ccccc2)nn1CC1CC(c2cccc([N+](=O)[O-])c2)=NO1 (stereo unspecified)	.	.	-	-	.	.
Brc1ccc(/C=N/n2cnnc2)s1	-	-	-	-	-	-
Cc1c2c(n3c(nc4ccccc43)c1C#N)N(CCN(C)C)CC2	-	-	-	-	-	-
CCOc1ccc(C(=O)NCC(=O)OC(C)C(=O)NCc2ccco2)cc1OCC (stereo unspecified)	-	-	-	-	55.2	64.3
CCC(C)N(C(=O)c1csnn1)C(C(=O)NC1CCCC1)c1ccccc1F (stereo unspecified)	.	.	.	-	.	.
CCOC(=O)c1sc(N(C)C(C)=O)nc1C	-	42.1	-	-	-	-
CCOc1cc(CNC2CCCC2)cc(Cl)c1OCc1ccccc1	-	-	-	-	-	-
O=C(N/N=C/c1ccccn1)c1ccc(Br)cc1	-	-	-	-	-	-
O=C(NCCCN1CCCC1=O)c1cccc(NS(=O)(=O)c2ccc(Br)cc2)c1	.	.	-	-	.	.
Cc1c2c(n3c(nc4ccccc43)c1C#N)N(CCCN(C)C)CC2	-	-	+	-	-	-
Cc1ccc(NC(=O)CCNS(=O)(=O)c2cccc3nsnc23)cc1F	.	.	-	-	.	.
CC(OC(=O)c1ccc(C(C)(C)C)cc1)C(=O)NC1CCCCC1C (stereo unspecified)	.	.	-	-	.	.
COCCN(C(=O)C1CC1)c1nnc(-c2ccc(C)cc2)s1	-	64	-	-	-	-
Cc1ccc(C(=O)N/N=C/c2cc(Br)ccc2O)cn1	.	.	.	19	.	.
c1ccc(-c2ccc(-c3csnn3)cc2)cc1	-	-	-	-	-	-
SMILES	FXIa inh 1536	FXIIa inh	Rce1 inhib	Fh CTSL1 inh	hK5 inh	Thrombin inh
Cc1ccc2oc(-c3cccc(NC(=O)c4ccc(Br)o4)c3C)nc2c1	-	-	-	-	-	-
O[C@@H]([C@H](O)[C@H](O)CBr)[C@H](O)CBr	.	.	-	26	.	.
O=C(O/N=C\c1ccc(N2CCCCC2)c([N+](=O)[O-])c1)c1cccc(C(F)(F)F)c1	-	-	+	-	-	-
O=C(NCc1ccccc1)C1=C[C@@H](c2coc3ccccc3c2=O)C[C@@H](OCCCCO)O1	-	-	-	-	-	41
CCCCOC(=O)c1ccc(NC(=O)C(=O)NCc2ccco2)cc1	-	99	-	-	-	-
Cc1cccc(N/C(N)=N/c2nc(C)c(Cc3ccccc3)c(=O)[nH]2)c1	-	-	-	-	-	-
COc1ccc(/C=C/C(=O)c2ccc3c4c(cccc24)CC3)cc1OC	-	-	-	-	-	-
Cn1cc(C(CC(=O)O)C(=O)O)c2ccccc21 (stereo unspecified)	-	-	-	-	-	-
Cc1ccc(C(=O)N(C)CC(=O)Nc2ccc(N3CCOCC3)cc2)s1	.	.	-	-	.	.
COCCNC(=S)NN=C1CCC(c2ccccc2)CC1 (stereo unspecified)	-	-	-	-	-	-
CC(=O)N(/N=C1\Sc2ccccc2C1=O)c1cccc(C)c1	-	-	-	88	-	-
Cc1c(N)cc[n+](CC(=O)c2ccccc2)c1C	-	-	-	-	-	-
CC(C)C[C@H](N)c1nnc(SCC(=O)Nc2ccc(Br)cc2)o1	.	.	-	90.5	.	.
Cc1ccccc1C(=O)N(C)Cc1ccccc1	-	-	-	17	-	-
O=C(COC(=O)CSc1ccc([N+](=O)[O-])cc1)NCc1cccs1	.	.	-	18	.	.
Cc1ccc(/C=N/n2cnnc2)s1	-	-	-	-	52.7	-
COC(=O)c1scc(C)c1NC(=O)CC1NCCNC1=O (stereo unspecified)	-	-	-	-	-	-
COC(=O)c1scc(C)c1NC(=O)Cc1ccccc1	-	-	-	-	70	-
O=C(CSc1nnnn1-c1cccc2ccccc12)NC(C(=O)O)(c1ccccc1)c1ccccc1	-	-	-	-	.	-
CCOc1cccc(-c2c(C(=O)N/N=C/c3cccs3)nnn2-c2nonc2N)c1	.	.	+	-	.	.
O=C(/C=C/c1cccc(Cl)c1)NCc1ccncc1	-	-	-	-	47	-
CCOC(=O)c1c(O)c2cc(Cl)ccc2n(CC)c1=O	-	50	-	-	-	-
CCN(CC)c1ccc(C(=O)Nn2cnc3ccccc3c2=O)cc1	.	.	-	-	.	.
CSc1nsc2nc(=O)c(/C=C3\C(C)=Nc4ccc(C)cc43)c(N)n12	-	42	-	-	-	-
Cc1ccc(NC2=C/C(=N/S(=O)(=O)c3cccs3)c3ccccc3C2=O)cc1C	-	-	-	19	-	-
O=C1CCC(C(=O)Nc2cccc3ccccc23)N1 (stereo unspecified)	-	-	-	-	62	104
COc1ccc(C(=O)n2nc(-c3ccccc3)nc2N)cc1OC	-	-	-	-	41	-
CCN(CCNS(=O)(=O)c1ccc2c(c1)oc(=O)n2C)c1ccccc1	-	-	-	-	42	-
